Assay results collected from several papers.
Each line is one published result; the experiments were not run side by side.
Transmembrane protease serine 6: Transmembrane protease serine 6 (Homo sapiens, UniProt Q8IU80)
Palmitoyl-protein thioesterase 1: Palmitoyl-protein thioesterase 1 (Homo sapiens, UniProt P50897)

Structure (SMILES)	target	test	setting	quantity	value
CC(C)[C@@H](NC(=O)[C@H](Cc1cscn1)NC(=O)CCc1ccccc1)C(=O)N[C@@H](CCCNC(=N)N)C(=O)c1nc2ccccc2s1	Transmembrane protease serine 6	enzyme activity, inhibitor	0.1 µM	remaining activity	68%
O=C(CCCN1CC=C(n2c(=O)[nH]c3ccccc32)CC1)c1ccc(F)cc1	Palmitoyl-protein thioesterase 1	enzyme activity, inhibitor	125 µM	inhibition	1.07%
Cc1cc([C@@H](C)Nc2ccccc2C(=O)O)c2nc(N3CCC(F)(F)CC3)c(C#N)c(=O)n2c1	SRSF protein kinase 3 (SRPK3, Homo sapiens, UniProt Q9UPE1)	binding, competition with immobilised ligand	10 µM	remaining binding	96%
CNc1ncc2c(/C=C/C(=O)N3CCC(OC)CC3)nn(Cc3cccc(C(F)(F)F)c3)c2n1	Epidermal growth factor receptor (EGFR, Homo sapiens, UniProt P00533)	enzyme activity, inhibitor, radiometric	1 µM	remaining activity	108%
COc1cc(-c2cncc3c2CN(C)Cc2cc(N4CCNCC4)ccc2-3)cc(OC)c1OC	Muscle, skeletal receptor tyrosine-protein kinase (MUSK, Homo sapiens, UniProt O15146)	enzyme activity, inhibitor	1 µM	remaining activity	113%
N=C(N)NCCC[C@H](NC(=O)[C@@H](NC(=O)[C@H](Cc1cscn1)NC(=O)CCc1ccccc1)C(c1ccccc1)c1ccccc1)C(=O)c1nc2ccccc2s1	Transmembrane protease serine 6	enzyme activity, inhibitor	0.1 µM	remaining activity	65%
C=CC(=O)N1CCC(COCC(=O)N2CCN(c3nc(-c4cnc(N)nc4C(F)F)nc(N4CCOC[C@@H]4C)n3)CC2)CC1	Ribosomal protein S6 kinase alpha-2, C-terminal kinase domain (RPS6KA2, Homo sapiens, UniProt Q15349)	binding, competition with immobilised ligand	1 µM	remaining binding	90%
N=C(N)NCCC[C@H](NC(=O)[C@H](CCc1ccccc1)NC(=O)[C@H](Cc1cscn1)NC(=O)CCc1ccccc1)C(=O)c1nc2ccccc2s1	Transmembrane protease serine 6	enzyme activity, inhibitor	0.1 µM	remaining activity	2%
NC(=O)c1c(OCc2c(F)cc(Br)cc2F)nsc1NC(=O)NCCCCN1CCCC1	Palmitoyl-protein thioesterase 1	enzyme activity, inhibitor	125 µM	inhibition	8.63%
